Among the data in ChEMBL document CHEMBL1130003, “Synthesis and ligand binding of nortropane derivatives: N-substituted 2beta-carbomethoxy-3beta-(4'-iodophenyl)nortropane and N-(3-iodoprop-(2E)-enyl)-2beta-carbomethoxy-3beta-(3',4'-disubstituted phenyl)nortropane. New high-affinity and selective compounds for the dopamine transporter” (J Med Chem, 1997) are Ki and Selectivity values, retold here.

Experiment [1] deals with Sodium-dependent dopamine transporter (Rattus norvegicus, UniProt P23977). The experiment in a line: Displacement of [3H]GBR-12935 from dopamine transporter (DAT) in rat brain membranes. Format: cell membranes. An outline of the steps: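 Rat striatum crude membranes (100 µg protein) in sodium hydrogenocarbonate buffer pH 7.5 with 0.01% BSA. [3H]GBR-12935 1 nM (Kd 1.6 nM). Competitor 10^-5 to 10^-10 M. Incubation 37 °C, 1 h, then glass fiber filtration, ice-cold wash, beta counting. Nonspecific binding with 10^-6 M mazindol. Run in duplicate. Ki by Cheng-Prusoff.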
Chain of Sodium-dependent dopamine transporter (P23977 whole entry): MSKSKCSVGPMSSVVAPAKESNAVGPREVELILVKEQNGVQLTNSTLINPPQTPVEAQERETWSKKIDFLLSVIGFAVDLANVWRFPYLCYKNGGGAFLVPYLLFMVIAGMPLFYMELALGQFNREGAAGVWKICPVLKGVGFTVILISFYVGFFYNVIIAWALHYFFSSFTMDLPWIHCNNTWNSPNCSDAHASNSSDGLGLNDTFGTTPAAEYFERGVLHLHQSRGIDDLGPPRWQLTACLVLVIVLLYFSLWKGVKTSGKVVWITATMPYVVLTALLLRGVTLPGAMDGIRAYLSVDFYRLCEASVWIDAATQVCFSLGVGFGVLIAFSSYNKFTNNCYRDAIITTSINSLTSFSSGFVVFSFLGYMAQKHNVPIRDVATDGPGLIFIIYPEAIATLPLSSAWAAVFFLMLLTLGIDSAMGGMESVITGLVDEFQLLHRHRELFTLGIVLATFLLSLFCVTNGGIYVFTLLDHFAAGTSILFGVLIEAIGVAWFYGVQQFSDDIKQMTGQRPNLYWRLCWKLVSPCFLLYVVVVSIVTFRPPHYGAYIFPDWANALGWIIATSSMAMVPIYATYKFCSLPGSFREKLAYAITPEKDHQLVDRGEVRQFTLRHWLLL

Experiment [2] addresses Norepinephrine transporter (Rattus norvegicus, UniProt Q9WTR4). Kind of experiment: Displacement of [3H]nisoxetine from norepinephrine transporter (NET) in rat brain membranes. Format: cell membranes. An outline of the steps:
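Rat frontoparietal cortex crude membranes in 50 mM Tris-HCl pH 7.4, 120 mM NaCl, 5 mM KCl. [3H]nisoxetine 0.5 nM (Kd 1.3 nM). Competitor 10^-5 to 10^-10 M. Incubation 2 °C, 5 h, then filtration, wash, beta counting. Nonspecific binding with 10^-6 M desipramine. Run in duplicate. Ki from IC50 by Cheng-Prusoff.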

Experiment [3] concerns the target Monoamine transporters; Norepininephrine & dopamine (Rattus norvegicus) (UniProt P23977+Q9WTR4). Kind of experiment: Selectivity index for norepinephrine and dopamine transporters. The class given is protein assay.
The target of experiment [4] is Monoamine transporters; serotonin & dopamine (Rattus norvegicus) (UniProt P31652+P23977). The experiment in a line: Selectivity index for serotonin and dopamine transporters. The class given is protein assay.
Chain of Monoamine transporters; serotonin & dopamine (Rattus norvegicus) (P23977 whole entry, looked up): as the sequence (P23977 whole entry) above
Chain of Monoamine transporters; serotonin & dopamine (Rattus norvegicus) (P31652 whole entry, looked up): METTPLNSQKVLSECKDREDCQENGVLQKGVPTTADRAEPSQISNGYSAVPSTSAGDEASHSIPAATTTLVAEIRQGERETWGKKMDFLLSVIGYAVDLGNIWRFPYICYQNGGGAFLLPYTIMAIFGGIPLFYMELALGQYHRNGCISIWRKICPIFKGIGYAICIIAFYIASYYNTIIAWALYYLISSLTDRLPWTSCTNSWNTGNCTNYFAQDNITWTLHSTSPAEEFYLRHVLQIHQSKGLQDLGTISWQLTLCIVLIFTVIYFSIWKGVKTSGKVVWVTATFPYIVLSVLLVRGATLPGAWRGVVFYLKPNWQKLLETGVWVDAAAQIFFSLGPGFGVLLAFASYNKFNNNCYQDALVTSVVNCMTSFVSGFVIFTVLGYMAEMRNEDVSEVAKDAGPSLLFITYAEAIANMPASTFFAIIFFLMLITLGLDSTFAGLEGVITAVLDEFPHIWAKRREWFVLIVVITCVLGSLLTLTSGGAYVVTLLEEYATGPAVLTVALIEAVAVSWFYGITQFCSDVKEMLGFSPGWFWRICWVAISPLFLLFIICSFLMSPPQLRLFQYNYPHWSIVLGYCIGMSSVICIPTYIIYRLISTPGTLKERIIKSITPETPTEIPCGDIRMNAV
Experiment [5] has as its target Sodium-dependent serotonin transporter (Rattus norvegicus, UniProt P31652). Kind of experiment: Displacement of [3H]- paroxetine from serotonin transporter (5-HTT) in rat brain membranes. Format: cell membranes. An outline of the steps: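 Rat frontoparietal cortex crude membranes in 50 mM Tris-HCl pH 7.4 with 120 mM NaCl, 5 mM KCl. [3H]paroxetine 0.5 nM (Kd 0.5 nM). Competitor 10^-5 to 10^-10 M. Incubation 22 °C, 1 h, then glass fiber filtration, ice-cold wash, beta counting. Nonspecific binding with 10^-6 M fluvoxamine. Run in duplicate. Ki from IC50 by Cheng-Prusoff.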

Chain of Norepinephrine transporter (Q9WTR4 whole entry): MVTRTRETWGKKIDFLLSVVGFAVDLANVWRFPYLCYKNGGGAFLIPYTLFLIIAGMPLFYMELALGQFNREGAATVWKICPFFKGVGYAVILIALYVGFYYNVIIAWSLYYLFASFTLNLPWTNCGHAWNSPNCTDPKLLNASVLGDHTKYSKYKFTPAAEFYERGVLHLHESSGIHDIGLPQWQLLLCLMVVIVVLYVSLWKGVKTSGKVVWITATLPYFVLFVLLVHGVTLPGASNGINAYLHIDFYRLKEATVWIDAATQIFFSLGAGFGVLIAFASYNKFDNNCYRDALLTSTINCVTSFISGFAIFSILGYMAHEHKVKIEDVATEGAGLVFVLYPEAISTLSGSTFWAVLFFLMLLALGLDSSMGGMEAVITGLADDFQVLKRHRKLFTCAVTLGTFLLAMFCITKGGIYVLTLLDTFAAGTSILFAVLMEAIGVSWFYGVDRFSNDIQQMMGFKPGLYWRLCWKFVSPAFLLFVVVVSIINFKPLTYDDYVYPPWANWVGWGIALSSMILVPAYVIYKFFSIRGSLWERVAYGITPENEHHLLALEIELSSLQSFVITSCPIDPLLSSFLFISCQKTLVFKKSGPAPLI
Chain of Sodium-dependent serotonin transporter (P31652 whole entry): as the sequence (P31652 whole entry, looked up) above

On to `COC(=O)[C@@H]1C2CCC(C[C@@H]1c1ccc(Cl)c(Cl)c1)N2C/C=C/I` (stereo not given in full), for which the Ki in experiment [1] is 29 nM; in experiment [2], 500 nM; in experiment [5] it was 50 nM. Besides, the Selectivity was determined as 17.2 in experiment [3] and 1.7 in experiment [4].

`COC(=O)[C@@H]1C2CCC(C[C@@H]1c1ccc(C)cc1)N2C/C=C/I` (stereo not given in full): the Ki in experiment [1] was 17 nM; in experiment [2] it was more than 1000 nM; in experiment [5], 500 nM. The Selectivity in experiment [3] is more than 58; in experiment [4] it was 29.4.

In the case of `CCCc1ccc(C2C[C@H]3CCC([C@H]2C(=O)OC)N3C/C=C/I)cc1` (stereo not given in full), the Ki in experiment [1] was determined as 500 nM; in experiment [2], 750 nM; in experiment [5], 300 nM. Moreover, the Selectivity is 1.5 in experiment [3] and 0.6 in experiment [4].

In the case of `C=C(Br)CN1C2CC[C@@H]1CC(c1ccc(I)cc1)[C@@H]2C(=O)OC` (stereo not given in full), the results for the Ki in experiment [1], in experiment [2] and in experiment [5] were 30 nM, more than 1000 nM and 200 nM, respectively. Further, the Selectivity in experiment [3] was more than 33; in experiment [4], 6.6.

Regarding `COC(=O)[C@H]1C(c2ccc(I)cc2)C[C@H]2CCC1N2Cc1ccccc1C` (stereo not given in full), the inhibition constant Ki in experiment [1] was 93 nM; in experiment [2] it was more than 1000 nM; in experiment [5], 225 nM. For the same compound, the Selectivity in experiment [3] is more than 10.6; in experiment [4], 2.4.

For the compound `COC(=O)[C@@H]1C2CC[C@H](C[C@@H]1c1ccc(I)cc1)N2C`, the results for the Ki in experiment [1], in experiment [2] and in experiment [5] were 27 nM, 80 nM and 3 nM, respectively. Also, the Selectivity in experiment [3] worked out at 2.9; in experiment [4], 0.1.

As to `C#CCN1C2CC[C@@H]1CC(c1ccc(I)cc1)[C@@H]2C(=O)OC` (stereo not given in full), the Ki was 14 nM in experiment [1], more than 1000 nM in experiment [2] and 100 nM in experiment [5]. Moreover, the Selectivity in experiment [3] was more than 71; in experiment [4], 7.1.

`COC(=O)[C@H]1C(c2ccccc2)C[C@H]2CCC1N2C/C=C/I` (stereo not given in full): the values for the inhibition constant (Ki) in experiment [1], in experiment [2] and in experiment [5] were 113 nM, more than 1000 nM and 100 nM, respectively. Further, the Selectivity is more than 8.8 in experiment [3] and 0.8 in experiment [4].

Consider `COC(=O)[C@@H]1C2CCC(C[C@@H]1c1ccc(I)cc1)N2Cc1ccccc1` (stereo not given in full), for which the Ki in experiment [1] was found to be 42 nM; in experiment [2] it was 600 nM; in experiment [5], 100 nM. Further, the Selectivity in experiment [3] worked out at 14.2; in experiment [4], 2.3.

For `C/C=C/CN1C2CC[C@@H]1CC(c1ccc(I)cc1)[C@@H]2C(=O)OC` (stereo not given in full), the Ki is 15 nM in experiment [1], 400 nM in experiment [2] and 75 nM in experiment [5]. In addition, the Selectivity in experiment [3] was 26.6; in experiment [4], 5.

`COC(=O)[C@H]1C(c2ccc(C(C)C)cc2)C[C@H]2CCC1N2C/C=C/I` (stereo not given in full): the Ki in experiment [1] was 500 nM; in experiment [2] it was more than 1000 nM; in experiment [5] it was 450 nM. In addition, the Selectivity in experiment [3] is more than 2; in experiment [4] it was 0.9.

In the case of `COC(=O)[C@H]1C(c2ccc(I)cc2)C[C@H]2CCC1N2C/C=C/I` (stereo not given in full), the Ki in experiment [1] was 30 nM; in experiment [2], 295 nM; in experiment [5] it was 960 nM. Moreover, the Selectivity in experiment [3] came to 9.8; in experiment [4], 32.
